From ChEMBL document CHEMBL1137530, “The discovery of substituted 4-(3-hydroxyanilino)-quinolines as potent RET kinase inhibitors” (Bioorg Med Chem Lett, 2007)
The source made the active and inactive calls. The rule behind the calls is not given here.

Assays:
[1] = molecular target: T1, Proto-oncogene tyrosine-protein kinase receptor Ret (Homo sapiens, UniProt P07949); test: Inhibition of RET kinase expressed in Sf9 cells at 5000 nm
Method in brief: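 RET kinase domain (intracellular aa 713–1072, short isoform), expressed in Sf9 insect cells and Ni-purified. 100 ng enzyme was screened at a single 5000 nM concentration, in triplicate. Reaction: MOPS pH 7.4, MgCl2, ATP (100 µM stock) plus [γ-33P]ATP 1 µCi, and poly(Glu-Tyr) substrate, 30 min at room temperature. Stopped with 0.5% H3PO4, filtered on phosphocellulose, read as scintillation cpm (mean of three).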

[2] = molecular target: Vascular endothelial growth factor receptor 2 (Homo sapiens) (UniProt P35968); test: Inhibitory of VEGFR2
[3] = molecular target: Proto-oncogene tyrosine-protein kinase Src (Homo sapiens) (UniProt P12931); test: Inhibitory of c-SRC
[4] = molecular target: Tyrosine-protein kinase Lyn (Homo sapiens) (UniProt P07948); test: Inhibitory of lyn
[5] = molecular target: Angiopoietin-1 receptor (Homo sapiens) (UniProt Q02763); test: Inhibitory of TIE2
[6] = molecular target: T1, Proto-oncogene tyrosine-protein kinase receptor Ret; test: Inhibition of RET kinase in Sf9 cells; type: cell-based
SK-N-MC = test: Inhibition of chimeric human EGFR/RET kinase expressed in SK-N-MC cells after 1 hr by Western blotting; type: cell-based

T1 sequence (P07949 whole entry, the tested form may be a part, canonical isoform): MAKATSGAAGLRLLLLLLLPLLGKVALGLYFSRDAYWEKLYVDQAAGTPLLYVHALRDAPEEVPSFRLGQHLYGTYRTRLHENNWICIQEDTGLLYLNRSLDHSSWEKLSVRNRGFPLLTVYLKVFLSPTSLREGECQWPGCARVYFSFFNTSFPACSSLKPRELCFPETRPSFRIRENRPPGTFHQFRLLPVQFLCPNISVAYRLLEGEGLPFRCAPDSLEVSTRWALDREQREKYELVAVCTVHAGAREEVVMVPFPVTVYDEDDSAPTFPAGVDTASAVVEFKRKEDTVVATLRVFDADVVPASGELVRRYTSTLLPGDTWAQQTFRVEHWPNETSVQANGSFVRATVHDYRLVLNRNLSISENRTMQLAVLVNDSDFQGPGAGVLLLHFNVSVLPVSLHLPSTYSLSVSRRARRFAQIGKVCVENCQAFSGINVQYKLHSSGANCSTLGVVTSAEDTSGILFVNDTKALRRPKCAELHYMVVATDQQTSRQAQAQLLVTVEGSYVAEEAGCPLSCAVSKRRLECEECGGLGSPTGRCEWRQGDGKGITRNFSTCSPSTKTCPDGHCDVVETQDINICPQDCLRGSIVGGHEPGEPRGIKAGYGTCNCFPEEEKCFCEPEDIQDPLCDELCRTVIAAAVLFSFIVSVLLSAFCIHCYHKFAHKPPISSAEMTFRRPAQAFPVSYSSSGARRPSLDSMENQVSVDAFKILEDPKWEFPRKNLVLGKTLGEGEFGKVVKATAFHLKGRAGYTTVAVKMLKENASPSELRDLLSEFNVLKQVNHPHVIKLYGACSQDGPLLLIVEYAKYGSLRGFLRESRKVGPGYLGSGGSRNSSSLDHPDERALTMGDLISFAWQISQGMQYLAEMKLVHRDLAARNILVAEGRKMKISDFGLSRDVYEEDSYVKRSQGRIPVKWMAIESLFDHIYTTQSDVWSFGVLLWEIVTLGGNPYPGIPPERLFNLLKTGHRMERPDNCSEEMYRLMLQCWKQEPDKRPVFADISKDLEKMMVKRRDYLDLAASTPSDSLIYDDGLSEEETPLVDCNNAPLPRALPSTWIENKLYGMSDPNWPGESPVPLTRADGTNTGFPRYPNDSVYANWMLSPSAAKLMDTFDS
Sequence of Angiopoietin-1 receptor (Homo sapiens) (Q02763 whole entry): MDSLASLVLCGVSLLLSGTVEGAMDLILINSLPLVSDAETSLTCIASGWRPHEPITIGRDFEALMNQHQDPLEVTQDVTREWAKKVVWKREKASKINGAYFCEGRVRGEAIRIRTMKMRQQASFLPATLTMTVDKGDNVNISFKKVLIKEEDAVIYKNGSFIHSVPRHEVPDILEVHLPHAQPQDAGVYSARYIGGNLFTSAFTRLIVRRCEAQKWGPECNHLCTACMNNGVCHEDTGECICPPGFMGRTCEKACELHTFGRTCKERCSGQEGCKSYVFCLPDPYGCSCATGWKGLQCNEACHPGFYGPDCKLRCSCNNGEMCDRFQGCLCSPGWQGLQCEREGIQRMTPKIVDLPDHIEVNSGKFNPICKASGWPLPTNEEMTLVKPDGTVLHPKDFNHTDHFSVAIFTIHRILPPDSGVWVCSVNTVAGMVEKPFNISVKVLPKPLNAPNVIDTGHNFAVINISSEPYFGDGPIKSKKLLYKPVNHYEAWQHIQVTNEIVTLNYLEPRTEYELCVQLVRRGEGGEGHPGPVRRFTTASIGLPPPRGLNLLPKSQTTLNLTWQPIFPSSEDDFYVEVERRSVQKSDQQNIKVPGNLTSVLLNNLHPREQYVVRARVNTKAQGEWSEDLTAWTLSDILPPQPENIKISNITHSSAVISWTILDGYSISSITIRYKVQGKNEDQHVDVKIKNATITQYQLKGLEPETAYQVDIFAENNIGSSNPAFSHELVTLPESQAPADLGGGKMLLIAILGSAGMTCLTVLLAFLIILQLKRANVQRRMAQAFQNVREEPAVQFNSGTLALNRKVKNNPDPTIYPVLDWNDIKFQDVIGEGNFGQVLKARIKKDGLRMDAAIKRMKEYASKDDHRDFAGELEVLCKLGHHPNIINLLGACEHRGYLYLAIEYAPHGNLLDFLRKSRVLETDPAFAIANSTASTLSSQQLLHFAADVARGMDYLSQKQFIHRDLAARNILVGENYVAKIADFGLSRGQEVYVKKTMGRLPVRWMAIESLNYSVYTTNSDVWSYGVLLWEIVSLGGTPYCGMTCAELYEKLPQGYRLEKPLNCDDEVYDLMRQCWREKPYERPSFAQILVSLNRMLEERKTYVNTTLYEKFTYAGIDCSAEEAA
Sequence of Vascular endothelial growth factor receptor 2 (Homo sapiens) (P35968 whole entry): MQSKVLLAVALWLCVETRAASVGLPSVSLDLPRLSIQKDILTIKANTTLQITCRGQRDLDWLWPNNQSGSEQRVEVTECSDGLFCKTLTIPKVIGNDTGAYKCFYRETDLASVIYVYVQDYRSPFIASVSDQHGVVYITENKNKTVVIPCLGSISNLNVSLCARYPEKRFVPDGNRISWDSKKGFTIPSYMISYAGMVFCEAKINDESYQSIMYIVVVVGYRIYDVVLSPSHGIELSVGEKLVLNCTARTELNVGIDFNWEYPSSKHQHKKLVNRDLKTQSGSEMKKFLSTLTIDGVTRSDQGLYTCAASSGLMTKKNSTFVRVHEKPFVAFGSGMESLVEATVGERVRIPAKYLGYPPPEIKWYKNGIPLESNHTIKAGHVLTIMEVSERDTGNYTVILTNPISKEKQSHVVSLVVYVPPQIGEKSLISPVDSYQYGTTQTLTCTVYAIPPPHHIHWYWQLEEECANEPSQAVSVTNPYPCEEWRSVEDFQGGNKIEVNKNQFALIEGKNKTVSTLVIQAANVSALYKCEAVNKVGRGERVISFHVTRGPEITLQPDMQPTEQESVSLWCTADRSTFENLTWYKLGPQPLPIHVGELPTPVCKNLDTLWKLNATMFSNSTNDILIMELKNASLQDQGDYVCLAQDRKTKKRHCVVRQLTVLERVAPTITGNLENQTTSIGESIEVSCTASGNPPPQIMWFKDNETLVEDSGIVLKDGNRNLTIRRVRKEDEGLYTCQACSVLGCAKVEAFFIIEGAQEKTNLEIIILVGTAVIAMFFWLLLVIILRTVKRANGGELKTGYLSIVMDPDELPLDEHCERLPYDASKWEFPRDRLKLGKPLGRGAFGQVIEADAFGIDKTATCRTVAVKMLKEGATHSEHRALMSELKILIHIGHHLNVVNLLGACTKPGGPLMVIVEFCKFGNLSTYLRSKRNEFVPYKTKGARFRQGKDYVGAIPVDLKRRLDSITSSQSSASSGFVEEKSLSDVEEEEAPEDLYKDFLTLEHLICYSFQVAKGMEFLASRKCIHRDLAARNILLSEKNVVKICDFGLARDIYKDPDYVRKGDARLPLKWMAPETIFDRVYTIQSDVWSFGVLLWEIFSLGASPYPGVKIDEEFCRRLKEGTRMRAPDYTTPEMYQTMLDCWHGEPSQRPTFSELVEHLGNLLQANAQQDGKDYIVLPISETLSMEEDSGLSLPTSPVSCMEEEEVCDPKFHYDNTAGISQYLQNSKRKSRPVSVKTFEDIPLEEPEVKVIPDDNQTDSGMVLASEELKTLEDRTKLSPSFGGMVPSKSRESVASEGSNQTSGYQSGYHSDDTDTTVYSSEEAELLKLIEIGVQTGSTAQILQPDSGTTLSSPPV
Sequence of Proto-oncogene tyrosine-protein kinase Src (Homo sapiens) (P12931 2-536 limits assumed): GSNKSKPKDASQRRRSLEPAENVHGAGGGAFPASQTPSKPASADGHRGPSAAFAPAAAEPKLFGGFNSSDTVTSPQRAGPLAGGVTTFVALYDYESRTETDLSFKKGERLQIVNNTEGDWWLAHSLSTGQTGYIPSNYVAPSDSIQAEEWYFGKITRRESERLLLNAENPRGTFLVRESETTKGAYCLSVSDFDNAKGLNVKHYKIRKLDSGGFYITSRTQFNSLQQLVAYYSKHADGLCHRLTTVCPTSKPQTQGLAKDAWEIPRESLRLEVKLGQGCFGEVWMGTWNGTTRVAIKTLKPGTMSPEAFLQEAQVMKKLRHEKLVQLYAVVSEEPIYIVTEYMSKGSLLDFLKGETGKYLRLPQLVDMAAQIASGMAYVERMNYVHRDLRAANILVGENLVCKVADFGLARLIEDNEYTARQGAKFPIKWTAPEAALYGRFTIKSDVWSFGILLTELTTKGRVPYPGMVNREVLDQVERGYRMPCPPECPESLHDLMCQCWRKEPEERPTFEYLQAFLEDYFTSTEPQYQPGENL
Sequence of Tyrosine-protein kinase Lyn (Homo sapiens) (P07948 2-512 limits assumed): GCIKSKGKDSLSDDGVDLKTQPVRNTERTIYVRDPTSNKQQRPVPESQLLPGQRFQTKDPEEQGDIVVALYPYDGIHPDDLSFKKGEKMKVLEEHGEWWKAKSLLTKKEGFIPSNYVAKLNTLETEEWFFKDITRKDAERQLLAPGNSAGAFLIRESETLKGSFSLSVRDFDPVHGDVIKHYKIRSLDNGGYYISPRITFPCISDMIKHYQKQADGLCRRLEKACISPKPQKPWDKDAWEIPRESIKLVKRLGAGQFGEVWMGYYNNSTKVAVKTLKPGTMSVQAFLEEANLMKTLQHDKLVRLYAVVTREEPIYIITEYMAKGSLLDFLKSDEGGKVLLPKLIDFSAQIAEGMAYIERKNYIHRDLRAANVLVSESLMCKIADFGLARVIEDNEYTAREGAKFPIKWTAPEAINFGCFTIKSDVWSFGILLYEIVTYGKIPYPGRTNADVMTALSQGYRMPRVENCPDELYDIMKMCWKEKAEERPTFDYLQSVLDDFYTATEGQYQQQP

| Activity [1] [cpm] | IC50 [6] [µM] | Structure (SMILES) | further results |
| --- | --- | --- | --- |
| 1210 |  | CN(C)S(=O)(=O)c1ccc(N/C=C2\C(=O)Nc3ccc4ncccc4c32)cc1 |  |
| 460 |  | CS(=O)(=O)c1ccc2nccc(Nc3cc(O)c(F)cc3Cl)c2c1 |  |
|  | 0.09 | Cc1ccc(O)cc1Nc1ccnc2ccc(S(=O)(=O)NCC3CC3)cc12 |  |
|  | > 1 | Cc1ccc(O)cc1Nc1cc(C(F)(F)F)nc2cc(-c3ccncc3)ccc12 |  |
|  | 0.006 | Oc1cccc(Nc2ccnc3cc(-c4ccccn4)ccc23)c1 |  |
|  | 0.025 | OCc1nc(-c2ccc3c(Nc4cc(O)c(F)cc4Cl)ccnc3c2)cs1 |  |
|  | 0.075 | Cc1ccc(O)cc1Nc1ccnc2cc(-c3ccccn3)ccc12 |  |
|  | 0.034 | Cc1ccc(O)cc1Nc1ccnc2cc(-c3csc(CN4CCOCC4)n3)c(S(C)(=O)=O)cc12 | Activity [2]: Active; Activity [3]: Active; Activity [4]: Active; Activity [5]: Active; ED50 (SK-N-MC): 0.045 µM |
|  | 0.095 | Cc1ccc(O)cc1Nc1ccnc2ccc(C(=O)NC(C)C)cc12 |  |

The next lines start with the molecule.

| Structure (SMILES) | Activity [1] [cpm] | IC50 [6] [µM] | further results |
| --- | --- | --- | --- |
| O=C1Nc2ccc3ncsc3c2/C1=C/c1c[nH]cn1 | 950 |  |  |
| Cc1ccc(O)cc1Nc1ccnc2ccc(S(C)(=O)=O)cc12 |  |  | Activity [2]: Active; Activity [3]: Active; Activity [4]: Active; Activity [5]: Active |
| Oc1cccc(Nc2c(Cl)cnc3cc(-c4cncs4)ccc23)c1 |  | 0.1 |  |
| Oc1cc(Nc2ccnc3cc(-c4ccc(CN5CCOCC5)o4)c(Cl)cc23)c(Cl)cc1F |  | > 1 |  |
| CS(=O)(=O)Cc1ccc(N/C=C2\C(=O)Nc3ccc4ncsc4c32)cc1 | 1310 |  |  |
| O=C1Nc2ccc3ncsc3c2/C1=C/Nc1ccc2c(c1)CS(=O)(=O)C2 | 428 |  |  |
| COc1cc2ncnc(Nc3ccc(Cl)c(O)c3)c2cc1OC | 298 |  |  |
| NS(=O)(=O)c1ccc(-c2cnc3c(c2)/C(=C/c2cc(Br)c(O)c(Br)c2)C(=O)N3)cc1 | 355 |  |  |
| Oc1cc(Nc2ccnc3cc(-c4cc5ccccc5o4)ccc23)ccc1Br |  | 0.085 |  |
| Oc1cc(Nc2ccnc3cc(-c4cccc(CNCCN5CCOCC5)c4)ccc23)c(F)cc1Cl |  | 0.075 |  |
